The subject of one experiment is Candida albicans. Put plainly: Antifungal activity against Candida albicans after 30 to 72 hrs by agar culture method. It counts as functional, organism-based. The method, boiled down: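 Agar well assay on C. albicans: compounds at a range of concentrations in DMF were loaded into 6 mm wells. Plates were incubated at 30 °C for 30–72 h. Inhibition zones were read in mm against standard drugs.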

Experiment [1] concerns Streptococcus pyogenes. Put plainly: Antibacterial activity against multidrug-resistant Streptococcus pyogenes after 20 hrs by cylinder and well method. It counts as functional. The essentials:
(§1)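 Agar diffusion assay: organisms grown overnight on 2% agar with 5% sheep blood under 10% CO2. Inocula were diluted in Ringer solution, treated in Todd–Hewitt medium and spread on agar plates. Drug spots were applied, with about 5 × 10^3 CFU/spot. Plates were held at 37 °C for 20 h. Inhibition zones were read in mm against standard drugs and vehicle.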

For experiment [2], the system named is Streptococcus pyogenes. As to the kind of experiment: Antibacterial activity against multidrug-resistant Streptococcus pyogenes after 24 hrs by broth microdilution method. It counts as functional. The method, boiled down: (§2)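 MIC was determined in Mueller–Hinton broth.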
Experiment [3] has as its system Staphylococcus aureus. As to the kind of experiment: Antibacterial activity against multidrug-resistant Staphylococcus aureus after 24 hrs by broth microdilution method. Type of experiment: functional. The method, boiled down:
as §2

Experiment [4] has as its system Staphylococcus aureus. Put plainly: Antibacterial activity against multidrug-resistant Staphylococcus aureus after 20 hrs by cylinder and well method. Type of experiment: functional. The essentials: as §1
Experiment [5] deals with Salmonella enterica subsp. enterica. As to the kind of experiment: Antibacterial activity against multidrug-resistant Salmonella typhi after 24 hrs by broth microdilution method. Type of experiment: functional, Salmonella enterica subsp. enterica serovar Typhi. The essentials:
as §2

The test system is the same in experiment [6]. As to the kind of experiment: Antibacterial activity against multidrug-resistant Salmonella typhi after 20 hrs by cylinder and well method. Type of experiment: functional, Salmonella enterica subsp. enterica serovar Typhi. The essentials: as §1
The subject of experiment [7] is Streptococcus agalactiae. Put plainly: Antibacterial activity against multidrug-resistant Streptococcus agalactiae after 24 hrs by broth microdilution method. Type of experiment: functional. The method, boiled down: as §2
Experiment [8] deals with Streptococcus agalactiae. As to the kind of experiment: Antibacterial activity against multidrug-resistant Streptococcus agalactiae after 20 hrs by cylinder and well method. Type of experiment: functional. The essentials:
as §1

For experiment [9], the system named is Streptococcus pneumoniae. Put plainly: Antibacterial activity against multidrug-resistant Streptococcus pneumoniae after 20 hrs by cylinder and well method. It counts as functional. The method, boiled down:
as §1

For experiment [10], the system named is Streptococcus pneumoniae. Put plainly: Antibacterial activity against multidrug-resistant Streptococcus pneumoniae after 24 hrs by broth microdilution method. It counts as functional. The method, boiled down:
as §2

Experiment [11] deals with Pseudomonas aeruginosa. As to the kind of experiment: Antibacterial activity against multidrug-resistant Pseudomonas aeruginosa after 24 hrs by broth microdilution method. Type of experiment: functional. The essentials:
as §2

Experiment [12] has as its system Pseudomonas aeruginosa. As to the kind of experiment: Antibacterial activity against multidrug-resistant Pseudomonas aeruginosa after 20 hrs by cylinder and well method. It counts as functional. The method, boiled down: as §1
Experiment [13] relates to Escherichia coli. As to the kind of experiment: Antibacterial activity against multidrug-resistant Escherichia coli after 20 hrs by cylinder and well method. It counts as functional. The method, boiled down:
as §1

The subject of experiment [14] is Escherichia coli. Put plainly: Antibacterial activity against multidrug-resistant Escherichia coli broth after 24 hrs by broth microdilution method. It counts as functional. The method, boiled down: as §2

Converted amounts (≈) assume the structure as drawn. The source made the active and inactive calls. The calls are words filed in the database; no cut-off is given here.

In the case of `O=C(Cn1c2ccccc2c2nc3ccccc3nc21)N1N=C(c2cc3ccccc3o2)CC1c1ccc(O)cc1` (stereo not given), in the experiment on Candida albicans, the outcome was inactive. Also, the “inhibition zone (IZ)” value was determined as 15 mm in the experiment with Streptococcus pyogenes [1]; 14 mm with Staphylococcus aureus [4]; 8 mm in experiment [6]; 8 mm with Streptococcus agalactiae [8]; 12 mm in the experiment on Streptococcus pneumoniae [9]; 8 mm with Pseudomonas aeruginosa [12]. Moreover, in the experiment with Escherichia coli [13], the “inhibition zone (IZ)” value came to 10 mm. Besides, the MIC with Streptococcus pyogenes [2] was 20.5 µg/mL (≈ 38.1 µM); in the experiment with Staphylococcus aureus [3], 6.5 µg/mL (≈ 12.1 µM); in experiment [5], 19.5 µg/mL (≈ 36.3 µM); with Streptococcus agalactiae [7], 32.5 µg/mL (≈ 60.5 µM); in the experiment with Streptococcus pneumoniae [10] it was 8.5 µg/mL (≈ 15.8 µM); against Pseudomonas aeruginosa [11], 26 µg/mL (≈ 48.4 µM). Moreover, the MIC in the experiment on Escherichia coli [14] stood at 14 µg/mL (≈ 26 µM).

Regarding `O=C(Cn1c2ccccc2c2nc3ccccc3nc21)N1N=C(c2cc3ccccc3o2)CC1/C=C/c1ccccc1` (stereo not given), in the experiment on Candida albicans, the outcome was inactive. For the same molecule, the “inhibition zone (IZ)” value with Streptococcus pyogenes [1] was found to be 10 mm; in the experiment with Staphylococcus aureus [4], 14 mm; in experiment [6] it was 10 mm; in the experiment with Streptococcus agalactiae [8], 9 mm; in the experiment with Streptococcus pneumoniae [9], 12 mm; in the experiment on Pseudomonas aeruginosa [12], 10 mm. In addition, in the experiment on Escherichia coli [13], the “inhibition zone (IZ)” value is on record as 8 mm. Moreover, the MIC against Streptococcus pyogenes [2] amounted to 26.5 µg/mL (≈ 48.4 µM); in the experiment with Staphylococcus aureus [3], 4.5 µg/mL (≈ 8.22 µM); in experiment [5], 14.5 µg/mL (≈ 26.5 µM); in the experiment on Streptococcus agalactiae [7], 22.5 µg/mL (≈ 41.1 µM); in the experiment with Streptococcus pneumoniae [10] it was 10 µg/mL (≈ 18.3 µM); in the experiment on Pseudomonas aeruginosa [11] it was 18.5 µg/mL (≈ 33.8 µM). Also, it took 20.5 µg/mL (≈ 37.4 µM) to inhibit growth with Escherichia coli [14] (MIC).

Turning to `O=C(O)c1ccccc1C1CC(c2cc3ccccc3o2)=NN1C(=O)Cn1c2ccccc2c2nc3ccccc3nc21` (stereo not given), in the experiment on Candida albicans, the outcome was inactive. The “inhibition zone (IZ)” value was determined as 10 mm in the experiment with Streptococcus pyogenes [1]; 12 mm in the experiment on Staphylococcus aureus [4]; 8 mm in [6]; 10 mm in the experiment with Streptococcus agalactiae [8]; 12 mm in the experiment with Streptococcus pneumoniae [9]; 14 mm in the experiment with Pseudomonas aeruginosa [12]. Moreover, the “inhibition zone (IZ)” value with Escherichia coli [13] turned out to be 11 mm. Moreover, the MIC was 30.5 µg/mL (≈ 53.9 µM) with Streptococcus pyogenes [2]; 8.5 µg/mL (≈ 15 µM) against Staphylococcus aureus [3]; 15 µg/mL (≈ 26.5 µM) in experiment [5]; 24 µg/mL (≈ 42.4 µM) with Streptococcus agalactiae [7]; 10.5 µg/mL (≈ 18.6 µM) with Streptococcus pneumoniae [10]; 6.5 µg/mL (≈ 11.5 µM) in the experiment on Pseudomonas aeruginosa [11]. Also, in the experiment with Escherichia coli [14], inhibition of growth (MIC) required 13 µg/mL (≈ 23 µM).

Take `COc1ccc(C2CC(c3cc4ccccc4o3)=NN2C(=O)Cn2c3ccccc3c3nc4ccccc4nc32)c(O)c1` (stereo not given): the result with Candida albicans was inactive. Further, the “inhibition zone (IZ)” value is 14 mm with Streptococcus pyogenes [1]; 13 mm with Staphylococcus aureus [4]; 11 mm in [6]; 11 mm with Streptococcus agalactiae [8]; 16 mm in the experiment on Streptococcus pneumoniae [9]; 10 mm in the experiment with Pseudomonas aeruginosa [12]. The “inhibition zone (IZ)” value with Escherichia coli [13] worked out at 11 mm. Also, the MIC against Streptococcus pyogenes [2] was 26 µg/mL (≈ 45.8 µM); against Staphylococcus aureus [3], 9 µg/mL (≈ 15.9 µM); in experiment [5] it was 14.5 µg/mL (≈ 25.5 µM); in the experiment with Streptococcus agalactiae [7], 28 µg/mL (≈ 49.3 µM); in the experiment with Streptococcus pneumoniae [10] it was 5 µg/mL (≈ 8.81 µM); in the experiment with Pseudomonas aeruginosa [11], 18.5 µg/mL (≈ 32.6 µM). Moreover, the MIC with Escherichia coli [14] stood at 13.5 µg/mL (≈ 23.8 µM).

In the case of `COc1ccccc1C1CC(c2cc3ccccc3o2)=NN1C(=O)Cn1c2ccccc2c2nc3ccccc3nc21` (stereo not given), the outcome in the experiment on Candida albicans was inactive. The “inhibition zone (IZ)” value in the experiment on Streptococcus pyogenes [1] amounted to 15 mm; with Staphylococcus aureus [4], 11 mm; in [6], 7 mm; with Streptococcus agalactiae [8], 9 mm; in the experiment with Streptococcus pneumoniae [9], 10 mm; with Pseudomonas aeruginosa [12], 12 mm. Besides, the “inhibition zone (IZ)” value in the experiment with Escherichia coli [13] turned out to be 9 mm. In addition, the MIC in the experiment with Streptococcus pyogenes [2] turned out to be 22.5 µg/mL (≈ 40.8 µM); with Staphylococcus aureus [3], 7.5 µg/mL (≈ 13.6 µM); in experiment [5], 15.5 µg/mL (≈ 28.1 µM); against Streptococcus agalactiae [7], 25 µg/mL (≈ 45.3 µM); against Streptococcus pneumoniae [10] it was 11.5 µg/mL (≈ 20.8 µM); in the experiment with Pseudomonas aeruginosa [11], 14.5 µg/mL (≈ 26.3 µM). This molecule registered an MIC with Escherichia coli [14] of 16.5 µg/mL (≈ 29.9 µM).

For the molecule `O=C(Cn1c2ccccc2c2nc3ccccc3nc21)N1N=C(c2cc3ccccc3o2)CC1c1ccccc1[N+](=O)[O-]` (stereo not given), the outcome in the experiment with Candida albicans was inactive. The “inhibition zone (IZ)” value in the experiment on Streptococcus pyogenes [1] came to 10 mm; in the experiment with Staphylococcus aureus [4], 12 mm; in [6], 10 mm; in the experiment on Streptococcus agalactiae [8] it was 12 mm; with Streptococcus pneumoniae [9] it was 13 mm; with Pseudomonas aeruginosa [12] it was 12 mm. Further, the “inhibition zone (IZ)” value in the experiment on Escherichia coli [13] was 16 mm. In addition, the MIC in the experiment on Streptococcus pyogenes [2] turned out to be 24 µg/mL (≈ 42.4 µM); in the experiment on Staphylococcus aureus [3], 9.5 µg/mL (≈ 16.8 µM); in [5], 14.5 µg/mL (≈ 25.6 µM); with Streptococcus agalactiae [7], 22 µg/mL (≈ 38.8 µM); against Streptococcus pneumoniae [10], 8.5 µg/mL (≈ 15 µM); against Pseudomonas aeruginosa [11], 10.5 µg/mL (≈ 18.5 µM). For the same molecule, the MIC against Escherichia coli [14] stood at 5.5 µg/mL (≈ 9.71 µM).
